Source: ChEMBL document CHEMBL1133584, “Potent and selective non-peptidic inhibitors of endothelin-converting enzyme-1 with sustained duration of action” (J Med Chem, 2000)

Experiments:
[1] = biological target: T1, Endothelin-converting enzyme 1 (Homo sapiens) (UniProt P42892); assay: Inhibition of Endothelin-converting enzyme 1 activity at a concentration of 1 uM
T1 sequence (whole entry): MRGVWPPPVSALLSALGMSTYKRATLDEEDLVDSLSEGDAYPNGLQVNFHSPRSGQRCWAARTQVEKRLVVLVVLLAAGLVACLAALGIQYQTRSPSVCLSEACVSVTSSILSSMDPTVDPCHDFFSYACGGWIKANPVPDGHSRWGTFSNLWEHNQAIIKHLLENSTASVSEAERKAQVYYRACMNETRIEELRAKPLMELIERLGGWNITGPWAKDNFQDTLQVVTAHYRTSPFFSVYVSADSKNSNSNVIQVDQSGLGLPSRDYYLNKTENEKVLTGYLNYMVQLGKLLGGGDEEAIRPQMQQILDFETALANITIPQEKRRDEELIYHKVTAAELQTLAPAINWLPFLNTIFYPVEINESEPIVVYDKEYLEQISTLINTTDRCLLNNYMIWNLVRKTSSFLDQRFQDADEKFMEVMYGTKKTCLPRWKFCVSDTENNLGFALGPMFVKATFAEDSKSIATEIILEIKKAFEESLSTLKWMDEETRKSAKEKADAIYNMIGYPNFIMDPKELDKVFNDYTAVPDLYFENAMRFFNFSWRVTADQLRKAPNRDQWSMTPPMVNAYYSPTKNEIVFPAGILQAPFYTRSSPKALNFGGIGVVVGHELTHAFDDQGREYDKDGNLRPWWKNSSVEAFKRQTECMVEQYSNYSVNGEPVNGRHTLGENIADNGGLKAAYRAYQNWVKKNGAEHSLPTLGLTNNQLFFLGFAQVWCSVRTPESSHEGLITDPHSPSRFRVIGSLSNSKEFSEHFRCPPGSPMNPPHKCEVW
Summary of the method: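 Human recombinant ECE-1a came from CHO cell membranes. Activity was measured with test compound at 1 µM and expressed as percent inhibition.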

[2] = Selectivity ratio of IC50 NEP/IC50 ECE
Summary of the method: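 ECE selectivity was the ratio of IC50 against rat kidney cortex NEP 24.11 to IC50 against CHO-membrane human recombinant ECE-1a.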

Neprilysin = biological target: T2, Neprilysin (Rattus norvegicus, UniProt P07861); assay: In vitro inhibition of rat neutral endopeptidase
T2 sequence (P07861 whole entry): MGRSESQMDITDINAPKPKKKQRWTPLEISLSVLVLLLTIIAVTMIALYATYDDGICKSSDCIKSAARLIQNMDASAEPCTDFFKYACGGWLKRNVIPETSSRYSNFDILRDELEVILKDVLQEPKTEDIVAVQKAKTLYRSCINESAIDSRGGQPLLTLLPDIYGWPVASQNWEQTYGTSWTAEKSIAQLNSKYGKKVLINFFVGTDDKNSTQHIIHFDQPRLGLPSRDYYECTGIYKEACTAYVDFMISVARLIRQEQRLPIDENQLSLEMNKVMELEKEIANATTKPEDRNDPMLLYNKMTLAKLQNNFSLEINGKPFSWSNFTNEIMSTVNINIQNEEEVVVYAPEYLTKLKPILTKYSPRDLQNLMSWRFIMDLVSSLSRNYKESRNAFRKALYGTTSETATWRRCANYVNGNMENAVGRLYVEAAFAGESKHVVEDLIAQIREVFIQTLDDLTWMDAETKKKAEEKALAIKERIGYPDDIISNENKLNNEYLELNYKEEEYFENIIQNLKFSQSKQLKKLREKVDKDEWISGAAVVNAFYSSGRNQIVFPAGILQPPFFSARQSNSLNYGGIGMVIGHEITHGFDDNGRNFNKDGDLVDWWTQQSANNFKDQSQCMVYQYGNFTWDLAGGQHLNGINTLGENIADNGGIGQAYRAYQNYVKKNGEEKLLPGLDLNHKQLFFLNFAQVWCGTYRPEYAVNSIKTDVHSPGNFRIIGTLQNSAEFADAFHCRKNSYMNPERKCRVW

Row | inhibition [1] | Selectivity [2] | IC50 (Neprilysin) | Compound
1 | 73% | 29 |  | O=P(O)(O)C(CCc1cccc2ccccc12)N[C@@H](Cc1ccc2c(c1)oc1ccccc12)c1nnn[nH]1 (stereo in doubt; 43b')
2 | 91% | > 250 |  | COc1cc(OC)c(OC)cc1CCC(N[C@@H](Cc1ccc2c(c1)oc1ccccc12)C(=O)O)P(=O)(O)O (stereo in doubt; 40i')
3 | 81% | 261 |  | CC(N[C@@H](Cc1ccc2c(c1)oc1ccccc12)C(=O)O)P(=O)(O)O (stereo in doubt; 40v)
4 | 95% | 1260 |  | COc1cccc(CCC(N[C@@H](Cc2ccc3c(c2)oc2ccccc23)C(=O)O)P(=O)(O)O)c1OC (stereo in doubt; 40c)
5 | 98% | 81 |  | O=P(O)(O)C(CCc1cccc2ccccc12)N[C@@H](Cc1ccc2c(c1)oc1ccccc12)c1nnn[nH]1 (stereo in doubt; 43a')
6 | 84% | > 1030 |  | NCCCCC(N[C@@H](Cc1ccc2c(c1)oc1ccccc12)C(=O)O)P(=O)(O)O (stereo in doubt; 40o')
7 | 93% | > 345 |  | COc1ccc(CCC(N[C@@H](Cc2ccc3c(c2)oc2ccccc23)C(=O)O)P(=O)(O)O)cc1OC (stereo in doubt; 40e')
8 | 95% | 574 |  | O=C(O)[C@H](Cc1ccc2c(c1)oc1ccccc12)NC(CCc1cccc2ccccc12)P(=O)(O)O (stereo in doubt; 40a')
9 | 94% | 4210 |  | O=C(O)[C@H](Cc1ccc2c(c1)oc1ccccc12)NC(CCc1cccc2cccnc12)P(=O)(O)O (stereo in doubt; 40m')
10 | 58% |  |  | COc1ccc(CCC(N[C@@H](Cc2ccc3c(c2)oc2ccccc23)C(=O)O)P(=O)(O)O)cc1OC (stereo in doubt; 40f ')
11 | 88% | 292 |  | CC(N[C@@H](Cc1ccc2c(c1)oc1ccccc12)C(=O)O)P(=O)(O)O (stereo in doubt; 40u)
12 | 29% |  |  | NCCCC(N[C@@H](Cc1ccc2c(c1)oc1ccccc12)C(=O)O)P(=O)(O)O (stereo in doubt; 40r')
13 | 73% |  |  | NCCCC(N[C@@H](Cc1ccc2c(c1)oc1ccccc12)C(=O)O)P(=O)(O)O (stereo in doubt; 40q')
14 | 35% |  | 1.64 µM | CC(NC(=O)[C@H](Cc1ccc2c(c1)oc1ccccc12)NCP(=O)(O)O)C(=O)O (stereo partly drawn)
15 | 91% | 428 |  | COc1ccc(CCC(N[C@@H](Cc2ccc3c(c2)oc2ccccc23)C(=O)O)P(=O)(O)O)c(OC)c1OC (stereo in doubt; 40k')
16 | 38% |  |  | COc1cc(OC)c(OC)cc1CCC(N[C@@H](Cc1ccc2c(c1)oc1ccccc12)C(=O)O)P(=O)(O)O (stereo in doubt; 40j')
17 | 5% |  |  | O=C(NCCc1ccc(-c2ccccc2)cc1)[C@H](Cc1ccc2c(c1)oc1ccccc12)NCP(=O)(O)O
18 | 64% |  |  | COc1ccc(CCC(N[C@@H](Cc2ccc3c(c2)oc2ccccc23)C(=O)O)P(=O)(O)O)c(OC)c1OC (stereo in doubt; 40l')
19 | 29% |  |  | O=C(NCCc1ccccc1)[C@H](Cc1ccc2c(c1)oc1ccccc12)NCP(=O)(O)O
20 | 85% | 58 |  | COc1cccc(CCC(N[C@@H](Cc2ccc3c(c2)oc2ccccc23)C(=O)O)P(=O)(O)O)c1OC (stereo in doubt; 40d')
21 | 19% |  |  | NCCCCC(N[C@@H](Cc1ccc2c(c1)oc1ccccc12)C(=O)O)P(=O)(O)O (stereo in doubt; 40p')
22 | 43% |  | > 10 µM | O=C(O)CNC(=O)[C@H](Cc1ccc2c(c1)oc1ccccc12)NCP(=O)(O)O
23 | 34% |  |  | O=C(O)[C@H](Cc1ccc2c(c1)oc1ccccc12)NC(CCc1cccc2ccccc12)P(=O)(O)O (stereo in doubt; 40b')

Row | Compound | inhibition [1] | Selectivity [2] | IC50 (Neprilysin)
24 | CC(C)C[C@H](NP(=O)(O)O[C@@H]1O[C@@H](C)[C@H](O)[C@@H](O)[C@H]1O)C(=O)N[C@@H](Cc1c[nH]c2ccccc12)C(=O)O [PHOSPHORAMIDON] |  |  | 0.03 µM
